Test results as given in ChEMBL document CHEMBL3576866, “Discovery of a Cyclic Boronic Acid β-Lactamase Inhibitor (RPX7009) with Utility vs Class A Serine Carbapenemases” (J Med Chem, 2015).

How the values were obtained:
[1] = target: Carbapenem-hydrolyzing beta-lactamase KPC (Klebsiella pneumoniae) (UniProt Q9F663); assay: Inhibition of Klebsiella pneumoniae KP1084 KPC-3 assessed as biapenem MIC at 4 ug/ml by broth microdilution method
[2] = target: Beta lactamase TEM-1 (Klebsiella pneumoniae) (UniProt Q7B899); assay: Inhibition of Klebsiella pneumoniae KP1084 TEM-1 assessed as biapenem MIC at 4 ug/ml by broth microdilution method
[3] = tested on: Klebsiella pneumoniae; assay: Inhibition of Klebsiella pneumoniae KP1087 KPC-2 assessed as biapenem MIC at 4 ug/ml by broth microdilution method
[4] = tested on: Klebsiella pneumoniae; assay: Inhibition of Klebsiella pneumoniae KP1082 KPC-2 assessed as meropenem MIC at 4 ug/ml by broth microdilution method
How it was run: (§1)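 CLSI broth microdilution (M07-A9, 2012) MIC of the carbapenem against clinical serine carbapenemase-producing strain, tested alone and with the inhibitor held at a fixed 4 μg/mL.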

[5] = tested on: Klebsiella pneumoniae; assay: Inhibition of Klebsiella pneumoniae KP1008 KPC-2 assessed as meropenem MIC at 4 ug/ml by broth microdilution method; how it was run: as §1
[6] = target: Carbapenem-hydrolyzing beta-lactamase KPC (Klebsiella oxytoca) (UniProt Q848S6); assay: Inhibition of Klebsiella oxytoca KX1017 KPC-2 assessed as meropenem MIC at 4 ug/ml by broth microdilution method; how it was run: as §1
[7] = target: Beta-lactamase TEM (Enterobacter cloacae) (UniProt Q6W9J1); assay: Inhibition of Enterobacter cloacae ECL1058 TEM-1 assessed as meropenem MIC at 4 ug/ml by broth microdilution method
[8] = tested on: Klebsiella pneumoniae; assay: Inhibition of Klebsiella pneumoniae KP1087 CTX-M-15 assessed as meropenem MIC at 4 ug/ml by broth microdilution method; how it was run: as §1
[9] = tested on: Klebsiella pneumoniae; assay: Inhibition of Klebsiella pneumoniae KP1084 SHV-11 assessed as meropenem MIC at 4 ug/ml by broth microdilution method; how it was run: as §1
[10] = target: Urokinase-type plasminogen activator (Homo sapiens, UniProt P00749); assay: Inhibition of urokinase (unknown origin) using NGK-pNA as substrate preincubated for 10 mins followed by substrate addition measured for 30 mins by spectrophotometric analysis
How it was run: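 Urokinase, from a commercial source, in 50 mM Tris-HCl, pH 8.5, 38 mM NaCl. Mixed with inhibitor at various concentrations for 10 min at 37 °C, then NGK-pNA (listed at 100 μM) added and absorbance monitored for 30 min. Rates were relative to untreated; IC50 is the concentration giving 50% inhibition.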

[11] = Inhibition of elastase (unknown origin) using Suc-AAPA-pNA as substrate preincubated for 10 mins followed by substrate addition measured for 30 mins by spectrophotometric analysis; parameters: species or system Homo sapiens
How it was run: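 Elastase from a commercial source in 25 mM Tris-HCl, pH 8.0. Inhibitor at various concentrations was preincubated 10 min at 37 °C. Suc-AAPA-pNA (listed at 50 μM) was added and absorbance followed for 30 min. Rates were relative to untreated; IC50 is the concentration giving 50% inhibition.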

[12] = target: Tissue-type plasminogen activator (Homo sapiens, UniProt P00750); assay: Inhibition of tissue plasminogen activator (unknown origin) using GK-pNA as substrate preincubated for 10 mins followed by substrate addition measured for 30 mins by spectrophotometric analysis
How it was run: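 Tissue plasminogen activator (commercial) in 30 mM Tris-HCl, pH 8.5, 30 mM imidazole, 130 mM NaCl. Incubated with inhibitor at several concentrations for 10 min at 37 °C. GK-pNA (listed at 100 μM) was added and absorbance followed for 30 min. Rates were relative to a no-treatment control; IC50 is the concentration giving 50% inhibition.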

[13] = target: Neutrophil elastase (Homo sapiens, UniProt P08246); assay: Inhibition of neutrophil elastase (unknown origin) using MeOSuc-AAVP-AMC as substrate preincubated for 10 mins followed by substrate addition measured for 30 mins by spectrophotometric analysis
How it was run: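 Purified commercial enzyme, mixed with inhibitor across a concentration range in 50 mM Tris-HCl pH 7.5, 1 M NaCl and held 10 min at 37 °C. MeOSuc-AAVP-AMC (30 μM) then added and fluorescence followed for 30 min. Rates expressed relative to untreated control. IC50 taken as the concentration giving 50% inhibition. AEBSF and leupeptin served as positive controls.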

[14] = Clearance in rat at 300 mg/kg, iv administered as 0.5 hrs infusion by HPLC-MS method; format: ADME, organism-based; settings: in vivo
[15] = tested on: Homo sapiens; assay: Toxicity in human at 250 to 1500 mg administered as 3 hrs of infusion; format: organism-based; settings: in vivo, iv
How it was run: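 Phase 1 study in 36 normal (healthy) volunteers under GCP. Single 3 h infusions were given at 250, 500, 750, 1000, 1250 or 1500 mg, and drug-related adverse events were recorded.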

[16] = tested on: Homo sapiens; assay: Clearance in human at 1 g administered as 3 hrs of infusion; format: ADME, organism-based; settings: in vivo, iv
[17] = tested on: Enterobacter cloacae; assay: Inhibition of Enterobacter cloacae ECL1003 SHV assessed as cefepime MIC at 4 ug/ml by broth microdilution method
How it was run: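 CLSI broth microdilution (M07-A9) against clinical strains expressing serine β-lactamases.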

[18] = tested on: Klebsiella pneumoniae; assay: Inhibition of Klebsiella pneumoniae KP1004 KPC-2 assessed as biapenem MIC at 4 ug/ml by broth microdilution method; how it was run: as §1
[19] = target: Beta lactamase TEM-1 (Klebsiella pneumoniae) (UniProt Q7B899); assay: Inhibition of Klebsiella pneumoniae KP1004 TEM-1 assessed as biapenem MIC at 4 ug/ml by broth microdilution method; how it was run: as §1
[20] = target: T1, Beta-lactamase SHV-1 (Klebsiella pneumoniae) (UniProt P0AD64); assay: Inhibition of Klebsiella pneumoniae KP1082 SHV-1 assessed as biapenem MIC at 4 ug/ml by broth microdilution method; how it was run: as §1
T1 sequence (whole entry): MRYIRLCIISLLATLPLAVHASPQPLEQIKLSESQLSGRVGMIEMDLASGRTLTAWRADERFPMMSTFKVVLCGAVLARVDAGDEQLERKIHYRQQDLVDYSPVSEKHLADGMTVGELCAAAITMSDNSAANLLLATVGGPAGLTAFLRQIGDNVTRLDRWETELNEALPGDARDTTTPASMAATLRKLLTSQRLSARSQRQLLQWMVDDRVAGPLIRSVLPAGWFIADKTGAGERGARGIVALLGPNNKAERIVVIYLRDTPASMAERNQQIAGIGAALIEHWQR

[21] = target: Beta-lactamase (Klebsiella pneumoniae) (UniProt Q93LQ9); assay: Inhibition of Klebsiella pneumoniae KP1083 KPC-3 assessed as biapenem MIC at 4 ug/ml by broth microdilution method; how it was run: as §1
[22] = target: Beta-lactamase TEM (Enterobacter cloacae) (UniProt Q6W9J1); assay: Inhibition of Enterobacter cloacae ECL1058 TEM-1 assessed as ertapenem MIC at 4 ug/ml by broth microdilution method
[23] = tested on: Klebsiella pneumoniae; assay: Inhibition of Klebsiella pneumoniae KP1004 SHV-11 assessed as imipenem MIC at 4 ug/ml by broth microdilution method; how it was run: as §1
[24] = target: Beta lactamase TEM-1 (Klebsiella pneumoniae) (UniProt Q7B899); assay: Inhibition of Klebsiella pneumoniae KP1083 TEM-1 assessed as imipenem MIC at 4 ug/ml by broth microdilution method
[25] = target: Carbapenem-hydrolyzing beta-lactamase KPC (Klebsiella oxytoca) (UniProt Q848S6); assay: Inhibition of Klebsiella oxytoca KX1019 KPC-2 assessed as imipenem MIC at 4 ug/ml by broth microdilution method
[26] = target: Carbapenem-hydrolyzing beta-lactamase KPC (Klebsiella oxytoca) (UniProt Q848S6); assay: Inhibition of Klebsiella oxytoca KX1017 KPC-2 assessed as imipenem MIC at 4 ug/ml by broth microdilution method

Chain of Carbapenem-hydrolyzing beta-lactamase KPC (Klebsiella oxytoca) (Q848S6 whole entry): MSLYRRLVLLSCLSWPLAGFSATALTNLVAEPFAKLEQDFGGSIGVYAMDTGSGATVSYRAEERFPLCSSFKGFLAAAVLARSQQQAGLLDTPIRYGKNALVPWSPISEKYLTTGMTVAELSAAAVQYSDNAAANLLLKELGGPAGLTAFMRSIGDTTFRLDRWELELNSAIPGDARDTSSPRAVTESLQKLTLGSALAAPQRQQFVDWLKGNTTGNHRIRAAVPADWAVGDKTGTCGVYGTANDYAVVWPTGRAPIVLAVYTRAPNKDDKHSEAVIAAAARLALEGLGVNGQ
Chain of Beta lactamase TEM-1 (Klebsiella pneumoniae) (Q7B899 as listed by the source): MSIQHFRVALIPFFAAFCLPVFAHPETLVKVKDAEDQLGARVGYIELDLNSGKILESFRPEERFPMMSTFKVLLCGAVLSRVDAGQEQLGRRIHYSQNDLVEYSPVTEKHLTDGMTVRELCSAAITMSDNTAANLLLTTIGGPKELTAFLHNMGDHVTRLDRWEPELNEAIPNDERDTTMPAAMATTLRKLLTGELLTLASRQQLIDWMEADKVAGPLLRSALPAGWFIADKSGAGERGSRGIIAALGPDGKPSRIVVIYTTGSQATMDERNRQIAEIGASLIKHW
Chain of Beta-lactamase TEM (Enterobacter cloacae) (Q6W9J1 as listed by the source): as the sequence (Q7B899 as listed by the source) above
Chain of Neutrophil elastase (P08246 whole entry): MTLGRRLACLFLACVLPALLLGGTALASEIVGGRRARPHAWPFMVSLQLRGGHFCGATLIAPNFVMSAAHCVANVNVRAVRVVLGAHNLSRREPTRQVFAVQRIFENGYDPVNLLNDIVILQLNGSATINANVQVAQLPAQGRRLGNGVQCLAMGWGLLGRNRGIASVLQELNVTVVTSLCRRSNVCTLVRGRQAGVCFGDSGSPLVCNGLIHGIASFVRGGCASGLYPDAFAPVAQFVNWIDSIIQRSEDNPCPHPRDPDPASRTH
Chain of Tissue-type plasminogen activator (P00750 whole entry): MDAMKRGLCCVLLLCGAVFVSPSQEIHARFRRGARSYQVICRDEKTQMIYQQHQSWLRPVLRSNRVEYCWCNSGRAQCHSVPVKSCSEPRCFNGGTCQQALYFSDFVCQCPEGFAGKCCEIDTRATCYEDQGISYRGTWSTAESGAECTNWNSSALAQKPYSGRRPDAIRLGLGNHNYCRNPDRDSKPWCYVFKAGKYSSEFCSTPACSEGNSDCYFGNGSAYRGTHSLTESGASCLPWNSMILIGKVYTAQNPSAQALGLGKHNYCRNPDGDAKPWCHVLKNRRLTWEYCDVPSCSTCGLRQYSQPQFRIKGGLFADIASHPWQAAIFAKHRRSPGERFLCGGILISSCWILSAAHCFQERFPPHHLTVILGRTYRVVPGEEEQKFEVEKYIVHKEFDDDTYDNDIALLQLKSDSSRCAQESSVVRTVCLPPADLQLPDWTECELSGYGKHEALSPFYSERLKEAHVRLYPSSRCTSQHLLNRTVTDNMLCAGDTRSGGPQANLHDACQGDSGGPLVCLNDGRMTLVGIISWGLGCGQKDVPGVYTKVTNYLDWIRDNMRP
Chain of Beta-lactamase (Klebsiella pneumoniae) (Q93LQ9 as listed by the source): as the sequence (Q848S6 whole entry) above
Chain of Carbapenem-hydrolyzing beta-lactamase KPC (Klebsiella pneumoniae) (Q9F663 whole entry): as the sequence (Q848S6 whole entry) above

With `O=C(O)C[C@@H]1CC[C@H](NC(=O)Cc2cccs2)B(O)O1` [VABORBACTAM] the MIC [1] was 0.25 µg/mL, the MIC [2] was 0.25 µg/mL and the MIC [3] was 0.25 µg/mL. The MIC [4] was at most 0.06 µg/mL, the MIC [5] was at most 0.06 µg/mL and the MIC [6] was under 0.06 µg/mL. For the same molecule, the MIC [7] was under 0.06 µg/mL, the MIC [8] was 1 µg/mL and the MIC [9] was 0.5 µg/mL. The IC50 [10] was over 1 mM, the IC50 [11] was over 1 mM and the IC50 [12] was over 1 mM. The IC50 [13] was over 1 mM, the clearance [14] was 21 mL/min/kg and the Activity [15] was “Non-toxic”. For the same molecule, the clearance [16] was 12.8 L/h, the MIC [17] was 8 µg/mL and the MIC [18] was at most 0.06 µg/mL. For the same molecule, the MIC [19] was under 0.06 µg/mL, the MIC [20] was under 0.06 µg/mL and the MIC [21] was under 0.06 µg/mL. For the same molecule, the MIC [22] was 0.25 µg/mL, the MIC [23] was at most 0.06 µg/mL and the MIC [24] was 0.13 µg/mL. For the same molecule, the MIC [25] was 0.13 µg/mL and the MIC [26] was 0.13 µg/mL.
